{"source": "ChEMBL document CHEMBL1130012", "about": "(J Med Chem, 1997)", "details_in_all_cases": "in vivo, 0.25 h", "key": {"[1]": {"species_on_record": "Rattus norvegicus", "assay": "The Biodistribution of the antagonistic compound in male wistar rats, after 15 minutes of injection in the trachea expressed as (body weight-corrected) uptake value; call rule not given here", "assay_type": "organism-based"}, "[2]": {"system": "Rattus norvegicus", "assay": "The Biodistribution of the antagonistic compound along with pretreated atropine (2.5 mg/kg) in male wistar rats after 15 minutes of injection in the pancreas expressed as (body weight-corrected) uptake value", "assay_type": "organism-based", "method_in_brief": "(§1)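 Same protocol, except the pretreatment was saline containing atropine (0.5 mg/0.5 mL; 2.5 mg/kg) given i.v. 1 min before tail-vein injection of the radioligand (1.85-2.78 MBq in 0.4 mL saline) into pentobarbital-anaesthetized (60 mg/kg) male Wistar rats (240 g). Tissues removed at 15 min and counted ex vivo. Uptake is body-weight-corrected DAR = (cpm/g tissue)/(cpm injected/g body weight).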"}, "[3]": {"system": "Rattus norvegicus", "assay": "The Biodistribution of the antagonistic compound along with pretreated atropine (2.5 mg/kg) in male wistar rats after 15 minutes of injection in the plasma expressed as (body weight-corrected) uptake value", "assay_type": "organism-based", "method_in_brief": "as §1"}, "[4]": {"system": "Rattus norvegicus", "assay": "The Biodistribution of the antagonistic compound along with pretreated atropine (2.5 mg/kg) in male wistar rats after 15 minutes of injection in the red blood cells; Below limit of detection expressed as (body weight-corrected) uptake value", "assay_type": "organism-based", "method_in_brief": "as §1"}, "[5]": {"system": "Rattus norvegicus", "assay": "The Biodistribution of the antagonistic compound along with pretreated atropine (2.5 mg/kg) in male wistar rats after 15 minutes of injection in the spleen", "assay_type": "organism-based", "method_in_brief": "as §1"}, "[6]": {"system": "Rattus norvegicus", "assay": "The Biodistribution of the antagonistic compound along with pretreated atropine (2.5 mg/kg) in male wistar rats after 15 minutes of injection in the submandibular gland expressed as (body weight-corrected) uptake value", "assay_type": "organism-based", "method_in_brief": "as §1"}, "[7]": {"system": "Rattus norvegicus", "assay": "The Biodistribution of the antagonistic compound along with pretreated atropine (2.5 mg/kg) in male wistar rats after 15 minutes of injection in the testes expressed as (body weight-corrected) uptake value", "assay_type": "organism-based, Testis", "method_in_brief": "as §1"}, "[8]": {"system": "Rattus norvegicus", "assay": "The Biodistribution of the antagonistic compound along with pretreated atropine (2.5 mg/kg) in male wistar rats after 15 minutes of injection in the trachea expressed as (body weight-corrected) uptake value", "assay_type": "organism-based", "method_in_brief": "as §1"}, "[9]": {"species_on_record": "Rattus norvegicus", "assay": "The Biodistribution of the antagonistic compound in male wistar rats, after 15 minutes of injection in the cerebellum expressed as (body weight-corrected) uptake value; Below limit of detection", "assay_type": "organism-based"}, "[10]": {"species_on_record": "Rattus norvegicus", "assay": "The Biodistribution of the antagonistic compound in male wistar rats, after 15 minutes of injection in the cortex expressed as (body weight-corrected) uptake value; Below limit of detection", "assay_type": "organism-based"}, "[11]": {"species_on_record": "Rattus norvegicus", "assay": "The Biodistribution of the antagonistic compound in male wistar rats, after 15 minutes of injection in the fat expressed as (body weight-corrected) uptake value", "assay_type": "organism-based, Adipose tissue"}, "[12]": {"species_on_record": "Rattus norvegicus", "assay": "The Biodistribution of the antagonistic compound in male wistar rats, after 15 minutes of injection in the heart", "assay_type": "organism-based"}, "[13]": {"species_on_record": "Rattus norvegicus", "assay": "The Biodistribution of the antagonistic compound in male wistar rats, after 15 minutes of injection in the intestine expressed as (body weight-corrected) uptake value", "assay_type": "organism-based"}, "[14]": {"species_on_record": "Rattus norvegicus", "assay": "The Biodistribution of the antagonistic compound in male wistar rats, after 15 minutes of injection in the kidney expressed as (body weight-corrected) uptake value", "assay_type": "organism-based"}, "[15]": {"species_on_record": "Rattus norvegicus", "assay": "The Biodistribution of the antagonistic compound in male wistar rats, after 15 minutes of injection in the lung expressed as (body weight-corrected) uptake value", "assay_type": "organism-based"}, "[16]": {"species_on_record": "Rattus norvegicus", "assay": "The Biodistribution of the antagonistic compound in male wistar rats, after 15 minutes of injection in the muscle expressed as (body weight-corrected) uptake value", "assay_type": "organism-based, Muscle tissue"}, "[17]": {"species_on_record": "Rattus norvegicus", "assay": "The Biodistribution of the antagonistic compound in male wistar rats, after 15 minutes of injection in the pancreas expressed as (body weight-corrected) uptake value", "assay_type": "organism-based"}, "[18]": {"species_on_record": "Rattus norvegicus", "assay": "The Biodistribution of the antagonistic compound in male wistar rats, after 15 minutes of injection in the plasma expressed as (body weight-corrected) uptake value", "assay_type": "organism-based"}, "[19]": {"system": "Rattus norvegicus", "assay": "The Biodistribution of the antagonistic compound along with pretreated atropine (2.5 mg/kg) in male wistar rats after 15 minutes of injection in the bladder", "assay_type": "organism-based, Urinary bladder/Urine", "method_in_brief": "as §1"}, "[20]": {"system": "Rattus norvegicus", "assay": "The Biodistribution of the antagonistic compound along with pretreated atropine (2.5 mg/kg) in male wistar rats after 15 minutes of injection in the cerebellum; Below limit of detection", "assay_type": "organism-based", "method_in_brief": "as §1"}, "[21]": {"system": "Rattus norvegicus", "assay": "The Biodistribution of the antagonistic compound along with pretreated atropine (2.5 mg/kg) in male wistar rats after 15 minutes of injection in the cortex expressed as (body weight-corrected) uptake value; Below limit of detection", "assay_type": "organism-based", "method_in_brief": "as §1"}, "[22]": {"system": "Rattus norvegicus", "assay": "The Biodistribution of the antagonistic compound along with pretreated atropine (2.5 mg/kg) in male wistar rats after 15 minutes of injection in the fat expressed as (body weight-corrected) uptake value", "assay_type": "organism-based, Adipose tissue", "method_in_brief": "as §1"}, "[23]": {"system": "Rattus norvegicus", "assay": "The Biodistribution of the antagonistic compound along with pretreated atropine (2.5 mg/kg) in male wistar rats after 15 minutes of injection in the heart expressed as (body weight-corrected) uptake value", "assay_type": "organism-based", "method_in_brief": "as §1"}, "[24]": {"species_on_record": "Rattus norvegicus", "assay": "Biodistribution of compound in male wistar rats, after 15 minutes of injection in the bladder expressed as (body weight-corrected) uptake value", "assay_type": "ADME, organism-based, Urinary bladder/Urine"}, "[25]": {"species_on_record": "Rattus norvegicus", "assay": "The Biodistribution of the antagonistic compound in male wistar rats, after 15 minutes of injection in the red blood cells expressed as (body weight-corrected) uptake value; Below limit of detection", "assay_type": "organism-based"}, "[26]": {"species_on_record": "Rattus norvegicus", "assay": "The Biodistribution of the antagonistic compound in male wistar rats, after 15 minutes of injection in the stomach expressed as (body weight-corrected) uptake value", "assay_type": "organism-based"}, "[27]": {"species_on_record": "Rattus norvegicus", "assay": "The Biodistribution of the antagonistic compound in male wistar rats, after 15 minutes of injection in the submandibular gland expressed as (body weight-corrected) uptake value", "assay_type": "organism-based"}, "[28]": {"species_on_record": "Rattus norvegicus", "assay": "The Biodistribution of the antagonistic compound in male wistar rats, after 15 minutes of injection in the testes expressed as (body weight-corrected) uptake value", "assay_type": "organism-based, Testis"}, "[29]": {"system": "Rattus norvegicus", "assay": "The Biodistribution of the antagonistic compound along with pretreated atropine (2.5 mg/kg) in male wistar rats after 15 minutes of injection in the intestine expressed as (body weight-corrected) uptake value", "assay_type": "organism-based", "method_in_brief": "as §1"}, "[30]": {"system": "Rattus norvegicus", "assay": "The Biodistribution of the antagonistic compound along with pretreated atropine (2.5 mg/kg) in male wistar rats after 15 minutes of injection in the kidney expressed as (body weight-corrected) uptake value", "assay_type": "organism-based", "method_in_brief": "as §1"}, "[31]": {"system": "Rattus norvegicus", "assay": "The Biodistribution of the antagonistic compound along with pretreated atropine (2.5 mg/kg) in male wistar rats after 15 minutes of injection in the liver expressed as (body weight-corrected) uptake value", "assay_type": "organism-based", "method_in_brief": "as §1"}, "[32]": {"system": "Rattus norvegicus", "assay": "The Biodistribution of the antagonistic compound along with pretreated atropine (2.5 mg/kg) in male wistar rats after 15 minutes of injection in the lung expressed as (body weight-corrected) uptake value", "assay_type": "organism-based", "method_in_brief": "as §1"}, "[33]": {"system": "Rattus norvegicus", "assay": "The Biodistribution of the antagonistic compound along with pretreated atropine (2.5 mg/kg) in male wistar rats after 15 minutes of injection in the muscle expressed as (body weight-corrected) uptake value", "assay_type": "organism-based, Muscle tissue", "method_in_brief": "as §1"}, "[34]": {"species_on_record": "Rattus norvegicus", "assay": "The Biodistribution of the antagonistic compound in male wistar rats, after 15 minutes of injection in the liver expressed as (body weight-corrected) uptake value", "assay_type": "organism-based"}, "[35]": {"species_on_record": "Rattus norvegicus", "assay": "The Biodistribution of the antagonistic compound in male wistar rats, after 15 minutes of injection in the spleen expressed as (body weight-corrected) uptake value", "assay_type": "organism-based"}, "[36]": {"system": "Rattus norvegicus", "assay": "The Biodistribution of the antagonistic compound along with pretreated atropine (2.5 mg/kg) in male wistar rats after 15 minutes of injection in the stomach expressed as (body weight-corrected) uptake value", "assay_type": "organism-based", "method_in_brief": "as §1"}}}
{"smiles": "C[N+]1(C)CCC(OC(=O)C(O)(c2ccccc2)C2CCCCC2)CC1.[I-]", "note": "(racemic)", "values": [{"measurement": "Uptake value", "setting": "[1]", "value": 0.54}, {"measurement": "Uptake value", "setting": "[2]", "value": 0.34}, {"measurement": "Uptake value", "setting": "[3]", "value": 0.13}, {"measurement": "Uptake value", "setting": "[4]", "value": "Not Active"}, {"measurement": "Uptake value", "setting": "[5]", "value": 0.18}, {"measurement": "Uptake value", "setting": "[6]", "value": 0.2}, {"measurement": "Uptake value", "setting": "[7]", "value": 0.11}, {"measurement": "Uptake value", "setting": "[8]", "value": 0.24}, {"measurement": "Uptake value", "setting": "[9]", "value": "Not Active"}, {"measurement": "Uptake value", "setting": "[10]", "value": "Not Active"}, {"measurement": "Uptake value", "setting": "[11]", "value": 0.5}, {"measurement": "Uptake value", "setting": "[12]", "value": 8.45}, {"measurement": "Uptake value", "setting": "[13]", "value": 3.39}, {"measurement": "Uptake value", "setting": "[14]", "value": 2.48}, {"measurement": "Uptake value", "setting": "[15]", "value": 0.67}, {"measurement": "Uptake value", "setting": "[16]", "value": 0.08}, {"measurement": "Uptake value", "setting": "[17]", "value": 1.97}, {"measurement": "Uptake value", "setting": "[18]", "value": 0.14}, {"measurement": "Uptake value", "setting": "[19]", "value": 9.72}, {"measurement": "Uptake value", "setting": "[20]", "value": "Not Active"}, {"measurement": "Uptake value", "setting": "[21]", "value": "Not Active"}, {"measurement": "Uptake value", "setting": "[22]", "value": 0.23}, {"measurement": "Uptake value", "setting": "[23]", "value": 0.16}, {"measurement": "Uptake value", "setting": "[24]", "value": 4.71}, {"measurement": "Uptake value", "setting": "[25]", "value": "Not Active"}, {"measurement": "Uptake value", "setting": "[26]", "value": 1.62}, {"measurement": "Uptake value", "setting": "[27]", "value": 1.68}, {"measurement": "Uptake value", "setting": "[28]", "value": 0.07}, {"measurement": "Uptake value", "setting": "[29]", "value": 1.1}, {"measurement": "Uptake value", "setting": "[30]", "value": 1.49}, {"measurement": "Uptake value", "setting": "[31]", "value": 8.1}, {"measurement": "Uptake value", "setting": "[32]", "value": 0.14}, {"measurement": "Uptake value", "setting": "[33]", "value": 0.07}, {"measurement": "Uptake value", "setting": "[34]", "value": 6.27}, {"measurement": "Uptake value", "setting": "[35]", "value": 0.97}, {"measurement": "Uptake value", "setting": "[36]", "value": 0.45}]}
